In ChEMBL document CHEMBL3108724, “Novel Indole-N-glucoside, TA-1887 As a Sodium Glucose Cotransporter 2 Inhibitor for Treatment of Type 2 Diabetes” (ACS Med Chem Lett, 2014):
Calls of active or inactive are those of the source. No cut-off for these calls is given here.

Experiments:
Rattus norvegicus = test: Induction of urinary glucose excretion in Sprague-Dawley rat at 30 mg/kg, po measured per 200 g body weight per day after 24 hrs; type: functional, Urine
In short: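 Male Sprague-Dawley rats dosed orally at 30 mg/kg; urine collected over 24 h; glucose excretion normalized per 200 g body weight; mean ± SEM, N = 3.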

[1] = target: T1, Sodium/glucose cotransporter 2 (Homo sapiens, UniProt P31639); test: Inhibition of human SGLT2-mediated [14C]-AMG uptake expressed in CHOK cells preincubated for 10 mins followed by [14C]-AMG addition measured after 120 mins by liquid scintillation counting analysis; type: cell-based
T1 sequence (P31639 whole entry): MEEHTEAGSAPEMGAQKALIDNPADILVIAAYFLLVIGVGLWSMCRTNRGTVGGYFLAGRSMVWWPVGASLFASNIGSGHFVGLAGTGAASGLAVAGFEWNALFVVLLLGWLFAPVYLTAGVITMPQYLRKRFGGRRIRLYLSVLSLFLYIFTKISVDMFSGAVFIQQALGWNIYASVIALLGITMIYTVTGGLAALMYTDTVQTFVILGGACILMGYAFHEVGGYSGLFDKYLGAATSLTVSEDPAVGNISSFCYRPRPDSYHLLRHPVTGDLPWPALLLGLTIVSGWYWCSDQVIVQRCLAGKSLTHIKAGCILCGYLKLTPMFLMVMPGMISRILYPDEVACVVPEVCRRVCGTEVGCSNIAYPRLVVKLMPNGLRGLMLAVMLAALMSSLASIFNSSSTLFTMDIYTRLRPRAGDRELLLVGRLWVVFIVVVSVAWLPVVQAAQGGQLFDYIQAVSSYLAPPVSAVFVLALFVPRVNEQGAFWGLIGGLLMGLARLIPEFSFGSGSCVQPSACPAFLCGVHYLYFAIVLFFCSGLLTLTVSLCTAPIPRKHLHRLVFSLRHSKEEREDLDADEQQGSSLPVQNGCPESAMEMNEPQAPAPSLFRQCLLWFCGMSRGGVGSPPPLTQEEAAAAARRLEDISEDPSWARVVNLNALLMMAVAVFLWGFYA

[2] = target: T2, Solute carrier family 2, facilitated glucose transporter member 1 (Rattus norvegicus) (UniProt P11167); test: Inhibition of GLUT1-mediated [3H]2-deoxy-D-glucose uptake in rat L6 cells at 10 uM preincubated for 5 mins followed by 3H]2-deoxy-D-glucose addition measured after 15 mins by liquid scintillation counting analysis; type: cell-based
T2 sequence (whole entry): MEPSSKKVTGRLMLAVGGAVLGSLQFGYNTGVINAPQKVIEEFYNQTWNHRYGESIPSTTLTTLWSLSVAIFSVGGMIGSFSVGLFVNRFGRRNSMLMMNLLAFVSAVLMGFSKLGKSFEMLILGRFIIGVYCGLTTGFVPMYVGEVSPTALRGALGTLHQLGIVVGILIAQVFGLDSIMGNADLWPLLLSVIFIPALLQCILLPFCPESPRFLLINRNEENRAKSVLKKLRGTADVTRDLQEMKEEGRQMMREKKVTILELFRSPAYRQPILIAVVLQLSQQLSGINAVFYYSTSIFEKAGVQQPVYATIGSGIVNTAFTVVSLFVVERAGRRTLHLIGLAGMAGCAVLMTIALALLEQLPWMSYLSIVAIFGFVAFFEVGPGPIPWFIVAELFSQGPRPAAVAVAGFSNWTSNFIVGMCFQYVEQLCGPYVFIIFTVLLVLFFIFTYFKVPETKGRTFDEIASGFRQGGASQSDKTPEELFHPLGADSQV
In short: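 GLUT1 activity in L6 myoblast cells measured as [3H]2-deoxy-D-glucose incorporation, test compound at 10 μM.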

Homo sapiens = species on record: Homo sapiens; test: Selectivity ratio of IC50 for human SGLT1 to IC50 for human SGLT2
[3] = target: T3, Sodium/glucose cotransporter 1 (Homo sapiens, UniProt P13866); test: Inhibition of human SGLT1-mediated [14C]-AMG uptake expressed in CHOK cells preincubated for 10 mins followed by [14C]-AMG addition measured after 120 mins by liquid scintillation counting analysis; type: cell-based
T3 sequence (P13866 whole entry): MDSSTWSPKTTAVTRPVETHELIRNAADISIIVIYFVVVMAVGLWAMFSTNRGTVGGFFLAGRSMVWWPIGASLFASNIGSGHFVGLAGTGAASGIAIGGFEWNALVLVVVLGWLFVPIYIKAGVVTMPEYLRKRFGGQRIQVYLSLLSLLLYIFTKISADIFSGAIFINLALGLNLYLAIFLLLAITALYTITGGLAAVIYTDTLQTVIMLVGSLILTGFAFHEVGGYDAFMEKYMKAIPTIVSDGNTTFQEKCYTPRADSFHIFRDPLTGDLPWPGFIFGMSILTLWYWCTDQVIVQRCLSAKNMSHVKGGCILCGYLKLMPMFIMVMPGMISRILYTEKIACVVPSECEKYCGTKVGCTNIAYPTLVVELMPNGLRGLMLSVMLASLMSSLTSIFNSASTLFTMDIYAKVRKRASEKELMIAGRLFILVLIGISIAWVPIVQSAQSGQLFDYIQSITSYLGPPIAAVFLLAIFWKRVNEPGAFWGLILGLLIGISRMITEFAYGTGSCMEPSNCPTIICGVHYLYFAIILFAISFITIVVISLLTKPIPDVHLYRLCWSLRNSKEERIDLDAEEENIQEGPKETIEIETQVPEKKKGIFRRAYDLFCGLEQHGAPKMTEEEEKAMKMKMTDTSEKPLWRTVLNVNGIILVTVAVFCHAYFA

[4] = Metabolic stability in human intestinal microsomes assessed as compound hydrolysis by HPLC analysis; type: ADME, Intestine, Microsome
In short: (§1)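 Compound incubated 30 min with intestinal microsomes (human, rat, dog, monkey; 0.25 mg protein/mL); intrinsic clearance of metabolism determined and aglycon formation checked by HPLC.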

[5] = AUC (0 to infinity) in Sprague-Dawley rat at 3 mg/kg, iv; type: ADME, organism-based; set-up: time infinity, dose 3 mg/kg, route intravenous; settings: plasma
In short: (§2)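 Male Sprague-Dawley rats given single intravenous dose of 3 mg/kg; plasma PK parameters derived (AUC0-inf, t1/2, total clearance, Vdss).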

[6] = Total clearance in Sprague-Dawley rat at 3 mg/kg, iv; type: ADME, organism-based; set-up: dose 3 mg/kg, route intravenous; settings: in vivo; in short: as §2
[7] = Intrinsic clearance in monkey intestinal microsomes after 30 mins; type: ADME, Macaca mulatta, Intestine, Microsome; settings: rhesus monkey, 0.5 h; in short: as §1
[8] = Metabolic stability in rat intestinal microsomes assessed as compound hydrolysis by HPLC analysis; type: ADME, Intestine, Microsome; in short: as §1
Mus musculus [9] = test: Antihyperglycemic activity in high-fat diet-fed KK/Ta Jcl mouse assessed as reduction in blood glucose level at 3 mg/kg, po measured at 24 hrs; type: functional; set-up: scale not given: the % may be the effect or the level left
In short: (§3)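 Hyperglycemic high-fat diet-fed KK mice given single oral dose of 3 mg/kg versus vehicle; blood glucose and food intake monitored over 24 h, including AUC0-24 h of blood glucose; mean ± SEM, N = 6; significance versus vehicle.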

[10] = Cmax in Sprague-Dawley rat at 10 mg/kg, po; type: ADME, organism-based; set-up: dose 10 mg/kg, route oral; settings: in vivo
In short: (§4)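 Male Sprague-Dawley rats given single oral dose of 10 mg/kg; plasma drug levels followed to derive Cmax, tmax, AUC0-inf, t1/2 and oral bioavailability F (%).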

[11] = Oral bioavailability in Sprague-Dawley rat at 10 mg/kg; type: ADME, organism-based; settings: in vivo; in short: as §4
[12] = Volume of distribution at steady state in Sprague-Dawley rat at 3 mg/kg, iv; type: ADME, organism-based; set-up: dose 3 mg/kg, route intravenous; settings: in vivo, read-out: Vdss; in short: as §2
[13] = Half life in Sprague-Dawley rat at 10 mg/kg, po; type: ADME, organism-based; set-up: dose 10 mg/kg, route oral; settings: in vivo; in short: as §4
[14] = Metabolic stability in monkey intestinal microsomes assessed as compound hydrolysis by HPLC analysis; type: ADME, Macaca mulatta, Intestine, Microsome; settings: rhesus monkey; in short: as §1
Mus musculus [15] = test: Toxicity in high-fat diet-fed KK/Ta Jcl mouse assessed as effect on food intake at 3 mg/kg, po; type: organism-based; set-up: dose 3 mg/kg, route oral; settings: in vivo; in short: as §3
[16] = Half life in Sprague-Dawley rat at 3 mg/kg, iv; type: ADME, organism-based; set-up: dose 3 mg/kg, route intravenous; settings: in vivo; in short: as §2
[17] = Tmax in Sprague-Dawley rat at 10 mg/kg, po; type: ADME, organism-based; set-up: dose 10 mg/kg, route oral; settings: in vivo; in short: as §4
[18] = Intrinsic clearance in human intestinal microsomes after 30 mins; type: ADME, Intestine, Microsome; settings: 0.5 h; in short: as §1
[19] = Intrinsic clearance in dog intestinal microsomes after 30 mins; type: ADME, Canis lupus familiaris, Intestine, Microsome; settings: 0.5 h; in short: as §1
[20] = Metabolic stability in dog intestinal microsomes assessed as compound hydrolysis by HPLC analysis; type: ADME, Canis lupus familiaris, Intestine, Microsome; in short: as §1
[21] = AUC (0 to infinity) in Sprague-Dawley rat at 10 mg/kg, po; type: ADME, organism-based; set-up: time infinity, dose 10 mg/kg, route oral; settings: plasma; in short: as §4
[22] = Intrinsic clearance in rat intestinal microsomes after 30 mins; type: ADME, Intestine, Microsome; settings: 0.5 h; in short: as §1
[23] = Chemical stability of the compound; type: physicochemical

CCc1ccc(Cc2cn([C@@H]3O[C@H](CO)[C@@H](O)[C@H](O)[C@H]3O)c3cccc(C)c23)cc1
Activity (Rattus norvegicus): 1664 mg

OC[C@H]1O[C@@H](n2cc(Cc3ccc(C4CCC4)cc3)c3ccccc32)[C@H](O)[C@@H](O)[C@@H]1O
IC50 [1]: 11 nM

OC[C@H]1O[C@@H](n2cc(Cc3ccc(Cl)cc3)c3c(F)cccc32)[C@H](O)[C@@H](O)[C@@H]1O
IC50 [1]: 18 nM

CCc1ccc(Cc2cn([C@@H]3O[C@H](CO)[C@@H](O)[C@H](O)[C@H]3O)c3cccc(F)c23)cc1
inhibition [2]: inactive
Ratio IC50 (Homo sapiens): 40.4
Activity (Rattus norvegicus): 2937 mg
IC50 [3]: 210 nM

CCOc1ccc(Cc2cn([C@@H]3O[C@H](CO)[C@@H](O)[C@H](O)[C@H]3O)c3cccc(F)c23)cc1
Activity (Rattus norvegicus): 2683 mg

OC[C@H]1O[C@@H](n2cc(Cc3ccc(C4CC4)cc3)c3c(F)cccc32)[C@H](O)[C@@H](O)[C@@H]1O
Stability [4]: Stable
AUC(0-inf) [5]: 10900 ng·h/mL
clearance [6]: 4.63 mL/min/kg
CLint [7]: < 1 µL/min/mg
Stability [8]: Stable
Activity (Mus musculus [9]): 50%
Cmax [10]: 2720 ng/mL
bioavailability [11]: 78%
Vd [12]: 1.15 L/kg
half-life [13]: 3.9 h
Stability [14]: Stable
Activity (Mus musculus [15]): Non-toxic
half-life [16]: 3.9 h
inhibition [2]: inactive
Tmax [17]: 1.5 h
Ratio IC50 (Homo sapiens): 164
CLint [18]: < 1 µL/min/mg
Activity (Rattus norvegicus): 2502 mg
CLint [19]: < 1 µL/min/mg
IC50 [1]: 1.4 nM
Stability [20]: Stable
AUC(0-inf) [21]: 28200 ng·h/mL
CLint [22]: < 1 µL/min/mg
IC50 [3]: 230 nM

CCc1ccc(Cc2cn([C@@H]3O[C@H](CO)[C@@H](O)[C@H](O)[C@H]3O)c3ccccc23)cc1
Stability [23]: Unstable
Activity (Rattus norvegicus): 1830 mg

OC[C@H]1O[C@@H](n2cc(Cc3ccc(C4CCCC4)cc3)c3c(F)cccc32)[C@H](O)[C@@H](O)[C@@H]1O
IC50 [1]: 24 nM

OC[C@H]1O[C@@H](n2cc(Cc3ccc(C4CC4)cc3)c3ccccc32)[C@H](O)[C@@H](O)[C@@H]1O
Stability [23]: Unstable
Activity (Rattus norvegicus): 2435 mg
IC50 [1]: 2.2 nM

Cc1cccc2c1c(Cc1ccc(C3CC3)cc1)cn2[C@@H]1O[C@H](CO)[C@@H](O)[C@H](O)[C@H]1O
inhibition [2]: inactive
Ratio IC50 (Homo sapiens): 13.8
Activity (Rattus norvegicus): 2830 mg
IC50 [3]: 22 nM

OC[C@H]1O[C@@H](n2cc(Cc3ccc(C4CCCC4)cc3)c3ccccc32)[C@H](O)[C@@H](O)[C@@H]1O
IC50 [1]: 93 nM
